Measured values published in ChEMBL document CHEMBL4396915, “Synthesis of new thiazolyl-pyrazolyl-1,2,3-triazole derivatives as potential antimicrobial agents” (2019).
Converted amounts (≈) assume the structure as drawn. The source made the active and inactive calls. The rule behind the calls is not given here.

Assays:
Format in all cases: functional
[1] = test system: Aspergillus niger; assay: Antifungal activity against Aspergillus niger NCIM 504 assessed as inhibition of fungal growth incubated for 48 to 72 hrs by broth microdilution susceptibility method
Summary of the method: (§1)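 Tube micro-dilution in Sabouraud liquid medium. Stocks were made in DMSO and serially diluted twofold in broth to final […]. Tubes inoculated with organisms grown in potato dextrose broth and held 48-72 h at 30 C. MIC is the lowest concentration with no growth. DMSO and uninoculated-media controls were included, in triplicate.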

[2] = test system: Staphylococcus epidermidis; assay: Antibacterial activity against Staphylococcus albus NCIM 2178 assessed as zone of inhibition at 80 ug/well incubated for 24 to 48 hrs by agar well diffusion method; settings: for zone of inhibition at 80 µg/disc: read-out: IZ
Summary of the method: (§2)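 Strains from NCIM kept on nutrient agar slants at 4 C and grown overnight at 37 C in nutrient broth. 500 microlitres of 24-48 h culture swabbed onto nutrient agar. Compounds in DMSO loaded into 5 mm wells, with a DMSO vehicle plate and streptomycin reference. Incubated 24-48 h at 37 C. Zone of inhibition measured in mm and averaged over 4 replicates.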

[3] = test system: Proteus mirabilis; assay: Antibacterial activity against Proteus mirabilis NCIM 2388 assessed as zone of inhibition at 80 ug/well incubated for 24 to 48 hrs by agar well diffusion method; summary of the method: as §2
[4] = test system: Rhodotorula glutinis; assay: Antifungal activity against Rhodotorula glutinis NCIM 3168 assessed as zone of inhibition at 80 ug/well incubated for 48 to 72 hrs by agar well diffusion method; settings: for zone of inhibition at 80 µg/disc: read-out: IZ
Summary of the method: (§3)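 Fungi kept on potato dextrose agar slants and grown in potato dextrose broth. 500 microlitres of 48-72 h spore suspension swabbed onto Mueller Hinton agar. Compounds in DMSO loaded into 5 mm wells, with a DMSO vehicle plate and fluconazole/ravuconazole positive-control plate. Incubated 48-72 h at 30 C. Clear zone measured in mm, mean of five replicates.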

[5] = test system: Escherichia coli; assay: Antibacterial activity against Escherichia coli NCIM 2574 assessed as zone of inhibition at 80 ug/well incubated for 24 to 48 hrs by agar well diffusion method; settings: for zone of inhibition at 80 µg/disc: read-out: IZ; summary of the method: as §2
[6] = test system: Candida albicans; assay: Antifungal activity against Candida albicans NCIM 3100 assessed as inhibition of fungal growth incubated for 48 to 72 hrs by broth microdilution susceptibility method; summary of the method: as §1
[7] = test system: Rhodotorula glutinis; assay: Antifungal activity against Rhodotorula glutinis NCIM 3168 assessed as inhibition of fungal growth incubated for 48 to 72 hrs by broth microdilution susceptibility method; summary of the method: as §1
[8] = test system: Aspergillus niger; assay: Antifungal activity against Aspergillus niger NCIM 504 assessed as zone of inhibition at 80 ug/well incubated for 48 to 72 hrs by agar well diffusion method; settings: for zone of inhibition at 80 µg/disc: read-out: IZ; summary of the method: as §3
[9] = test system: Candida albicans; assay: Antifungal activity against Candida albicans NCIM 3100 assessed as zone of inhibition at 80 ug/well incubated for 48 to 72 hrs by agar well diffusion method; settings: for zone of inhibition at 80 µg/disc: read-out: IZ; summary of the method: as §3

Structure (SMILES) | MIC [1] | zone of inhibition at 80 µg/disc [2] | inhibition zone (IZ) [3] | zone of inhibition at 80 µg/disc [4] | zone of inhibition at 80 µg/disc [5] | MIC [6] | MIC [7] | zone of inhibition at 80 µg/disc [8] | zone of inhibition at 80 µg/disc [9] | inhibition zone (IZ) [5] | inhibition zone (IZ) [2] | inhibition zone (IZ) [4] | inhibition zone (IZ) [8] | zone of inhibition at 80 µg/disc ([3]; read-out: IZ) | inhibition zone (IZ) [9]
Cc1nc(-c2ccc(Cl)cc2)sc1-c1nn(-c2ccccc2)cc1-c1cn(Cc2ccc(F)cc2)nn1 | 62.5 µg/mL (≈ 119 µM) | 11.3 mm | inactive | 20 mm | 12.2 mm | 250 µg/mL (≈ 474 µM) | 125 µg/mL (≈ 237 µM) | 12.5 mm | 13.8 mm | – | – | – | – | – | –
Cc1ccc(Cn2cc(-c3cn(-c4ccccc4)nc3-c3sc(-c4ccc(Cl)cc4)nc3C)nn2)cc1 | 125 µg/mL (≈ 239 µM) | 12 mm | inactive | 11.4 mm | 12.4 mm | 250 µg/mL (≈ 478 µM) | 125 µg/mL (≈ 239 µM) | 11.4 mm | 13.8 mm | – | – | – | – | – | –
Cc1nc(-c2ccc(F)cc2)sc1-c1nn(-c2ccccc2)cc1-c1cn(Cc2ccc(Br)cc2)nn1 | 125 µg/mL (≈ 219 µM) | 11.4 mm | inactive | 16.5 mm | – | 125 µg/mL (≈ 219 µM) | 62.5 µg/mL (≈ 109 µM) | 16.8 mm | 14.4 mm | inactive | – | – | – | – | –
Cc1nc(-c2ccccc2)sc1-c1nn(-c2ccccc2)cc1-c1cn(Cc2ccc(F)cc2)nn1 | 125 µg/mL (≈ 254 µM) | 10 mm | inactive | 14.6 mm | 11 mm | 125 µg/mL (≈ 254 µM) | 125 µg/mL (≈ 254 µM) | 16.4 mm | 15.8 mm | – | – | – | – | – | –
Cc1nc(-c2ccc(Br)cc2)sc1-c1nn(-c2ccccc2)cc1-c1cn(Cc2ccc(Br)cc2)nn1 | inactive | – | inactive | – | – | inactive | inactive | – | 15 mm | inactive | inactive | inactive | inactive | – | –
Cc1nc(-c2ccc(Br)cc2)sc1-c1nn(-c2ccccc2)cc1-c1cn(Cc2ccc(Cl)cc2)nn1 | 62.5 µg/mL (≈ 106 µM) | – | inactive | 14.8 mm | 11 mm | 125 µg/mL (≈ 213 µM) | 125 µg/mL (≈ 213 µM) | 13.5 mm | 14.8 mm | – | inactive | – | – | – | –
Cc1nc(-c2ccc(Br)cc2)sc1-c1nn(-c2ccccc2)cc1-c1cn(Cc2ccc(F)cc2)nn1 | 62.5 µg/mL (≈ 109 µM) | 12 mm | inactive | 11.7 mm | 11.8 mm | 125 µg/mL (≈ 219 µM) | 62.5 µg/mL (≈ 109 µM) | 17 mm | 12 mm | – | – | – | – | – | –
C[C@@H](c1nc(-c2ccc(C#N)cc2)cs1)[C@](O)(Cn1cncn1)c1ccc(F)cc1F [RAVUCONAZOLE] | 31.2 µg/mL (≈ 71.4 µM) | – | inactive | 20.1 mm | – | 7.81 µg/mL (≈ 17.9 µM) | 15.6 µg/mL (≈ 35.7 µM) | 20.2 mm | 28.6 mm | inactive | inactive | – | – | – | –
Cc1ccc(Cn2cc(-c3cn(-c4ccccc4)nc3-c3sc(-c4ccc(Br)cc4)nc3C)nn2)cc1 | 31.2 µg/mL (≈ 55.1 µM) | 12.6 mm | inactive | 13.3 mm | 11.6 mm | inactive | 125 µg/mL (≈ 220 µM) | 12.4 mm | 14.6 mm | – | – | – | – | – | –
OC(Cn1cncn1)(Cn1cncn1)c1ccc(F)cc1F [FLUCONAZOLE] | 7.81 µg/mL (≈ 25.5 µM) | – | inactive | 25.3 mm | – | 7.81 µg/mL (≈ 25.5 µM) | 7.81 µg/mL (≈ 25.5 µM) | 18.4 mm | 20.2 mm | inactive | inactive | – | – | – | –
Cc1nc(-c2ccccc2)sc1-c1nn(-c2ccccc2)cc1-c1cn(Cc2ccc(Cl)cc2)nn1 | 31.2 µg/mL (≈ 61.4 µM) | 12.2 mm | inactive | 19 mm | 13.2 mm | inactive | 62.5 µg/mL (≈ 123 µM) | 13.6 mm | 11.5 mm | – | – | – | – | – | –
Cc1nc(-c2ccc(Br)cc2)sc1-c1nn(-c2ccccc2)cc1-c1cn(Cc2ccccc2)nn1 | 62.5 µg/mL (≈ 113 µM) | 14.6 mm | inactive | 16.2 mm | 11.5 mm | 125 µg/mL (≈ 226 µM) | 62.5 µg/mL (≈ 113 µM) | 13.4 mm | 14.6 mm | – | – | – | – | – | –
Cc1nc(-c2ccc(Cl)cc2)sc1-c1nn(-c2ccccc2)cc1-c1cn(Cc2ccc(Cl)cc2)nn1 | 125 µg/mL (≈ 230 µM) | 11.5 mm | inactive | 14 mm | 9.8 mm | inactive | 62.5 µg/mL (≈ 115 µM) | 12.3 mm | 11.3 mm | – | – | – | – | – | –
Cc1nc(-c2ccc(F)cc2)sc1-c1nn(-c2ccccc2)cc1-c1cn(Cc2ccc(Cl)cc2)nn1 | 31.2 µg/mL (≈ 59.3 µM) | 11.8 mm | inactive | 14.5 mm | – | inactive | 125 µg/mL (≈ 237 µM) | 13.5 mm | 10.4 mm | inactive | – | – | – | – | –
Cc1ccc(Cn2cc(-c3cn(-c4ccccc4)nc3-c3sc(-c4ccccc4)nc3C)nn2)cc1 | 31.2 µg/mL (≈ 64 µM) | – | inactive | 19.5 mm | 10 mm | inactive | inactive | 14 mm | 11.8 mm | – | inactive | – | – | – | –
Cc1nc(-c2ccc(Cl)cc2)sc1-c1nn(-c2ccccc2)cc1-c1cn(Cc2ccccc2)nn1 | 31.2 µg/mL (≈ 61.4 µM) | 11 mm | inactive | 15.2 mm | 12.8 mm | 500 µg/mL (≈ 982 µM) | 125 µg/mL (≈ 246 µM) | 12.3 mm | 15.2 mm | – | – | – | – | – | –
Cc1ccc(-c2nc(C)c(-c3nn(-c4ccccc4)cc3-c3cn(Cc4ccc(Br)cc4)nn3)s2)cc1 | 31.2 µg/mL (≈ 55.1 µM) | 12.2 mm | inactive | 18.8 mm | 11 mm | 125 µg/mL (≈ 220 µM) | 62.5 µg/mL (≈ 110 µM) | 14.4 mm | 14 mm | – | – | – | – | – | –
CN[C@@H]1[C@H](O[C@H]2[C@H](O[C@H]3[C@H](O)[C@@H](O)[C@H](N=C(N)N)[C@@H](O)[C@@H]3N=C(N)N)O[C@@H](C)[C@]2(O)C=O)O[C@@H](CO)[C@H](O)[C@H]1O [STREPTOMYCIN] | – | 21.6 mm | – | – | 25 mm | – | – | – | – | – | – | inactive | inactive | 18.5 mm | inactive
Cc1nc(-c2ccccc2)sc1-c1nn(-c2ccccc2)cc1-c1cn(Cc2ccccc2)nn1 | inactive | – | inactive | – | – | inactive | inactive | – | – | – | – | – | – | – | –
